# CaV13 ICDI inh: Primary screen for inhibitors of IQ motif and Ca2+-dependent inactivation inhibitor domain binding in CACNA1D, Förster resonance energy transfer in living cells, …; 340,000 tested, 0.098% active; inhibition, % at 12.3 µM; HEK cells, CFP/YFP FRET ICDI-IQ, plate reader, 10 min; percent FRET-ratio fall versus neutral wells;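 active = mean replicate inhibition of at least 30% and at least 1% of replicates passing that level; inconclusive = only one of the two criteria is met; inactive = neither criterion is met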
# RanGTP-Imp inh: disruptors of Ran-importin-beta complex formation – biochemical, FRET, CFP-Ran, YFP-importin-beta, homogeneous, primary screen; cell-free CFP-Ran/YFP-importin-beta FRET ratio; inhibition, % (test concentration not listed); 300,000 tested, 1.1% active; AID 2216;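 active = more than half of the replicate wells show a fall in the fluorescence ratio signal beyond about 16%, limit read from the data, passing the limit was not always enough; inconclusive = exactly half of the replicate wells pass the set limit; inactive = fewer than half of replicates pass the limit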
# Runt-SMMHC FRET: inhibitors of human RUNX1 Runt domain binding to CBFb-SMMHC; Q01196+Q13951; AID 1434; inhibition, % at 20 µM; 220,000 tested, 0.74% active; Cerulean-Runt/Venus-CBFb-SMMHC FRET ratio 530/480, 1 h;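 active = mean inhibition across duplicate retests at 20 µM reaching about 50%, limit read from the data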;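 note: inhibitors lower the FRET ratio by blocking Runt binding to CBFb-SMMHC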
# Target sequence (Q01196 whole entry, looked up, the tested form may be a part): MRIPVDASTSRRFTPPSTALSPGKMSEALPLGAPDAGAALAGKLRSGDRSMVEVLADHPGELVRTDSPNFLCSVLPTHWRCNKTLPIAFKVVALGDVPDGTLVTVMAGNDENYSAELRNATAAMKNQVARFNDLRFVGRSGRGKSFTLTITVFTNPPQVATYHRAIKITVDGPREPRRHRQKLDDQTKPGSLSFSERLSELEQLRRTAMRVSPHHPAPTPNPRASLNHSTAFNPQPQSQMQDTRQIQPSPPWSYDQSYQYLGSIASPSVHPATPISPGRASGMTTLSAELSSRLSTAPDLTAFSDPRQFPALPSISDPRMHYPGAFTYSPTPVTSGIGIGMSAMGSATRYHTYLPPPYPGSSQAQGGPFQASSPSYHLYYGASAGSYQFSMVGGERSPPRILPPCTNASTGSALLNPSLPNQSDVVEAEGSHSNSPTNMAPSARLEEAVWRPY
# Target sequence (Q13951 whole entry, looked up, the tested form may be a part): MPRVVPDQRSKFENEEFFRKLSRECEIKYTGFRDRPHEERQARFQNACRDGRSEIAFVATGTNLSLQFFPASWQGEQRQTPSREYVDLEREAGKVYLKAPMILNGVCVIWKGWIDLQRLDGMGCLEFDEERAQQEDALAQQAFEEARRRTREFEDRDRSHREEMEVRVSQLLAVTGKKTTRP
# Runt-CBFb FRET: Runt domain-CBFb interaction inhibition. inhibition, % at 20 µM. AID 1496. Q01196+Q13951. Cerulean-Runt/Venus-CBFb FRET ratio 530/480, 1 h. 220,000 tested, 0.46% active;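 active = inhibition over about 50% at 20 µM in the single-dose screen, limit read from the data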
#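 Schedule: protein complex preformed 1 h, compound exposure 1 h, room temperature, dark; test system: Cerulean-labeled Runt domain protein; amount: 100 nM per protein; buffer or medium: Tris 50 mM pH 7.5, KCl, K2SO4, 0.01% BSA; read-out: loss of energy transfer signal; detection: FRET fluorescence; controls: 5 µM unlabeled CBFb as full-inhibition high control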
# Hits are given with their value; i = inactive; ? = inconclusive; nt = not tested or not shown; + = active, no number. Hits are enriched below; roughly 1.2% of the tested compounds scored in any of these assays.
SMILES,CaV13 ICDI inh,RanGTP-Imp inh,Runt-SMMHC FRET,Runt-CBFb FRET
Cc1c(NC(=O)c2cccc(NC(=O)COc3ccccc3C#N)c2)c(=O)n(-c2ccccc2)n1C,i,nt,nt,nt
COc1ccc2c(c1OC)C(=O)N(c1ccc(C)cc1)C2=O,i,i,i,i
CCN(CC)Cc1c(O)ccc2c(-c3ccccc3)cc(=O)oc12,i,i,i,i
COC(=O)c1ccc2c(c1)C(=O)/C(=C/c1ccc(O)cc1)O2,i,19,i,i
CCOCCCNc1nc2nc3ccc(C)cn3c(=O)c2cc1C(=O)NCC1CCCO1 (centres undefined),+,i,nt,nt
Cc1ccc(S(=O)(=O)NC(C(=O)Oc2ccc3c(C(F)(F)F)cc(=O)oc3c2)c2ccccc2)cc1 (centres undefined),i,36,59,i
Cc1cc2c(c(=O)o1)[C@@]1(C(=O)N(C)c3ccccc31)C1=C(CCCC1=O)O2,i,nt,nt,nt
CCCn1cnc2cc(NCc3cccc(OC)c3)ccc21,i,23.7,i,i
CC(=O)Nc1ccc(C23CC4CC(CC(C4)C2)C3)cc1,i,26,nt,nt
COC(=O)c1cc2c(=O)n3ccccc3nc2n(Cc2cccnc2)c1=N,nt,i,nt,nt
Cc1cc(=O)oc(C)c1C(=O)Nc1ccc2ncccc2c1,i,i,58.7,i
Cc1cc(/C=C2\SC(=S)N(Cc3ccco3)C2=O)c(C)n1-c1ccccc1,i,21,i,i
CCCCn1c(N)c(N2CCOCC2)c(=O)n(CC(=O)NC(C)c2ccccc2)c1=O (centres undefined),i,27,i,i
Cc1cc(=O)oc2c(CN3CCN(CCO)CC3)c(O)ccc12,i,i,nt,nt
CC1=C(C(=O)OCC2CCCO2)C(c2ccc(C)cc2)C2=C(CC(C)(C)CC2=O)N1 (centres undefined),i,i,55.9,i
COc1c2ccoc2c(OC[C@@H](O)C(C)(C)OC)c2oc(=O)ccc12,i,i,83.5,i
COc1ccc(Cn2nnnc2C(CC(C)C)N2CCC(C(N)=O)CC2)cc1 (centres undefined),43.4,i,i,i
OC1CCCN(Cc2ccc3ccc4cccc5ccc2c3c45)C1 (centres undefined),nt,41,i,nt
CCN(CCNC(=O)C1CCN(S(=O)(=O)CC)CC1)c1ccccc1,i,i,i,i
COc1ccc2oc(=O)c(C(=O)NCc3ccccc3)cc2c1,i,i,nt,nt
COc1cccc(C(=O)NCCCNc2nc3cc(C)cc(C)c3cc2C#N)c1,i,nt,nt,nt
C[n+]1cccc2ccc3c(c21)OC(N)=C(C#N)C3c1ccccc1 (centres undefined),i,i,i,i
CCC1CCCCN1CCCNC(=O)CN1C(=O)COc2ccc(S(=O)(=O)N3CCOCC3)cc21 (centres undefined),i,i,nt,nt
CCOc1ccc(OCCC(=O)OCC(=O)NC(C)c2ccccc2)cc1 (centres undefined),i,i,nt,nt
Cc1ccc(S(=O)(=O)c2cc3c(=O)n4ccccc4nc3n(C3CCCC3)c2=N)cc1,i,122.5,nt,nt
SMILES,CaV13 ICDI inh,RanGTP-Imp inh,Runt-SMMHC FRET,Runt-CBFb FRET
COc1cc(/C=N/N(C)S(=O)(=O)c2ccc(C)cc2)cc([N+](=O)[O-])c1O,i,i,i,i
O=C(O)CNC(=O)c1ccc(NC(=O)/C(=C/c2ccccc2)NC(=O)c2ccccc2Br)cc1,i,i,nt,nt
CCOn1c(=O)c(-c2cccs2)[n+]([O-])c2ccccc21,nt,20.6,i,i
CCOC(=O)N1CCC(NC(=O)CS(=O)Cc2nc(-c3ccccc3C)oc2C)CC1 (centres undefined),i,164.0,nt,nt
COc1cc(/C=C/C(=O)OCC(=O)Nc2nnc(-c3ccccc3)o2)cc(OC)c1OC,i,i,nt,nt
CCOC(=O)N1CCC(Nc2nc3ccccc3nc2NS(=O)(=O)c2ccc(Cl)cc2)CC1,i,19,i,i
CN(C)c1ccc(/C=N/OC(=O)Nc2ccccc2Cl)cc1,i,i,i,i
COc1ccc(C2C(C#N)=C(C)NC3=C2C(=O)CC(C)(C)C3)c(OC)c1 (centres undefined),nt,i,i,i
COc1cccc(-n2c(SCc3cc(=O)oc4cc(O)c(O)cc34)nc3ccccc3c2=O)c1,i,i,nt,67.3
O=c1cc(CN2CCOCC2)c2cc(Cl)c(O)cc2o1,i,73,nt,nt
CCOc1ccc(CCNC(=O)COC(=O)c2cc(=O)[nH]c3ccccc23)cc1OCC,i,nt,nt,nt
COc1ccc(C2C(C#N)=C(N)Oc3cc(O)ccc32)cc1 (centres undefined),i,nt,nt,nt
CCOC(=O)c1c(C)oc2cc(Cl)c(O)c(CN(C)C)c12,i,i,i,i
CN1CCc2c(sc(N)c2C(=O)O)C1,i,50.1,143.6,75.0
Cc1c(OC(=O)CNC(=O)OC(C)(C)C)ccc2c3c(c(=O)oc12)CCC3,i,nt,83,i
CCC(=O)NCCCNc1nc2c(C)cccc2cc1C#N,45.6,41.2,i,i
COC(=O)c1c(NC(C)=O)sc2c1CCN(Cc1ccccc1)C2,i,90.6,nt,nt

# Source: PubChem (several laboratories)
